Activity calls are given as the source filed them. No cut-off for these calls is given here.
Experiments:
SK-MEL-28 [1] = assay: Reduction in ATP level in human SK-MEL-28 cells at 100 uM maintained in Locke's solution after 24 hrs by luciferase-based assay in absence of GF and glucose; type: functional, cell-based
How it was run: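 SK-MEL-28 cells were grown 24 h in Locke's saline lacking glucose and serum, with or without 100 µM compound; antimycin was the positive control. Cellular ATP was released with a somatic-cell releasing reagent, then luciferase/luciferin assay mix was added and bioluminescence read. Mean ± S.E.M. of 10–14 replicates from 3 separate experiments.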

HeLa = assay: Cytotoxicity against human HeLa cells assessed as cell death after 48 hrs
SK-MEL-28 [2] = assay: Increase in superoxide level in human SK-MEL-28 cells maintained in medium containing GF and glucose at 100 uM after 24 hrs by DHE-based fluorescence ssay; type: functional, cell-based
How it was run: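 Cells (SK-MEL-28) were kept 24 h in growth medium (DMEM + 10% serum) with or without 100 µM compound; antimycin was the positive control. They were labelled at 37 °C with DHE (10 µmol/L, 1% DMSO) in Locke's containing 5 mmol/L pyruvate for 40 min, stopped on ice and trypsinized. Flow-cytometric MFI of 10,000 cells, corrected for unlabelled autofluorescence; 3–4 separate experiments.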

[3] = molecular target: T1, NAD-dependent protein deacetylase sirtuin-1 (Homo sapiens) (UniProt Q96EB6); assay: Inhibition of human SIRT1 assessed as enzyme activity using Fluor-de-Lys as substrate at 1 mM by fluorometry; set-up: scale not given: the % may be the effect or the level left
T1 sequence (whole entry): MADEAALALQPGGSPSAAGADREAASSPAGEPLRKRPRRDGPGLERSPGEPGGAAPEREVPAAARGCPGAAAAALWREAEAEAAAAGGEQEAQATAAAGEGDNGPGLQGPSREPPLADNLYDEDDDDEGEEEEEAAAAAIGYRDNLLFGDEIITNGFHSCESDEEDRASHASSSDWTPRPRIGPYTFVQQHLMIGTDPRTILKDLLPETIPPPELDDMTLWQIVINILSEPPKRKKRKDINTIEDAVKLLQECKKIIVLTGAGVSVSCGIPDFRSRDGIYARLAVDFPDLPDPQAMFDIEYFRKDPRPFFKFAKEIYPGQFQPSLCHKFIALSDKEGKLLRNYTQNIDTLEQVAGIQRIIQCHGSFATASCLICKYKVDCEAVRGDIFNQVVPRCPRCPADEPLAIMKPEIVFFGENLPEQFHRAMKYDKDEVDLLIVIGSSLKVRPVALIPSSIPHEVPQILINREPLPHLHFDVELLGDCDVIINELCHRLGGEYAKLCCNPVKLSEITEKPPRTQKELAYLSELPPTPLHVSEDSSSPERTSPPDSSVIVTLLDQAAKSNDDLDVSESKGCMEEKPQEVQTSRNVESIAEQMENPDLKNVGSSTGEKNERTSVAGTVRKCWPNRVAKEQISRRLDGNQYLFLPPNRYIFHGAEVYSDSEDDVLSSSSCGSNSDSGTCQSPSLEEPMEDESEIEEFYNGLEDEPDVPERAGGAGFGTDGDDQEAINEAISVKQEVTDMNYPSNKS
How it was run: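 Commercial Fluor-de-Lys kit, substrate human p53 379–382 peptide (Arg-His-Lys-Lys(Ac)). Human Sirt1 or Sirt2 was incubated with substrate, NAD+ and compound at 1 mM, also tested at 100 µM. Fluorescence scales with Lys382 deacetylation. Activity is expressed relative to control, mean ± S.E.M. of 3–4 replicates.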

UACC-257 = assay: Growth inhibition of human UACC257 cells assessed as cell growth at 10 uM after 48 hrs by MTT assay; values are per cent of control; conditions: UACC-257, 48 h
M14 = assay: Growth inhibition of human M14 cells assessed as cell growth at 10 uM after 48 hrs by MTT assay; values are per cent of control; conditions: M14, 48 h
SN12C = assay: Growth inhibition of human SN12C cells assessed as cell growth at 10 uM after 48 hrs by MTT assay; values are per cent of control
NCI-H522 = assay: Growth inhibition of human NCI-H522 cells assessed as cell growth at 10 uM after 48 hrs by MTT assay; values are per cent of control; conditions: NCI-H522, 48 h
SK-MEL-2 = assay: Growth inhibition of human SK-MEL-2 cells assessed as cell growth at 10 uM after 48 hrs by MTT assay; values are per cent of control; conditions: SK-MEL-2, 48 h
OVCAR-8 = assay: Growth inhibition of human OVCAR8 cells assessed as cell growth at 10 uM after 48 hrs by MTT assay; values are per cent of control; conditions: OVCAR-8, 48 h
NCI-H322M = assay: Growth of human NCI-H322M cells assessed as cell growth at 10 uM after 48 hrs by MTT assay
RXF 393 = assay: Growth inhibition of human RXF393 cells assessed as cell growth at 10 uM after 48 hrs by MTT assay; values are per cent of control; conditions: RXF 393, 48 h
SW-620 = assay: Growth inhibition of human SW620 cells assessed as cell growth at 10 uM after 48 hrs by MTT assay; values are per cent of control; conditions: SW-620, 48 h
Malme-3M = assay: Growth inhibition of human MALME-3M cells assessed as cell growth at 10 uM after 48 hrs by MTT assay; values are per cent of control
COLO 205 = assay: Growth inhibition of human COLO205 cells assessed as cell growth at 10 uM after 48 hrs by MTT assay; values are per cent of control; conditions: COLO 205, 48 h
A498 = assay: Growth inhibition of human A498 cells assessed as cell growth at 10 uM after 48 hrs by MTT assay; values are per cent of control; conditions: A498, 48 h
TK-10 = assay: Growth inhibition of human TK10 cells assessed as cell growth at 10 uM after 48 hrs by MTT assay; values are per cent of control; conditions: TK-10, 48 h
HOP-62 = assay: Growth inhibition of human HOP62 cells assessed as cell growth at 10 uM after 48 hrs by MTT assay; values are per cent of control; conditions: HOP-62, 48 h
CAKI-1 = assay: Growth inhibition of human Caki1 cells assessed as cell growth at 10 uM after 48 hrs by MTT assay; values are per cent of control; conditions: CAKI-1, 48 h

c1cncc(-c2cnn[nH]2)c1
Activity (SK-MEL-28 [1]): Active | IC50 (HeLa): 4.7 µM | Activity (SK-MEL-28 [2]): Active | Activity [3]: 88% | growth, % of control at 10 µM (UACC-257): 90.3% | growth, % of control at 10 µM (M14): 72.5% | growth, % of control at 10 µM (SN12C): 102% | growth, % of control at 10 µM (NCI-H522): 101% | growth, % of control at 10 µM (SK-MEL-2): 109% | growth, % of control at 10 µM (OVCAR-8): 49.8% | growth, % of control at 10 µM (NCI-H322M): 104% | growth, % of control at 10 µM (RXF 393): 98.6% | growth, % of control at 10 µM (SW-620): 106% | growth, % of control at 10 µM (Malme-3M): 99% | growth, % of control at 10 µM (COLO 205): 23.8% | growth, % of control at 10 µM (A498): 105% | growth, % of control at 10 µM (TK-10): 103% | growth, % of control at 10 µM (HOP-62): 90.9% | growth, % of control at 10 µM (CAKI-1): 95.1%

Reference: ChEMBL document CHEMBL2062496, “Identification of a sirtuin 3 inhibitor that displays selectivity over sirtuin 1 and 2” (Eur J Med Chem, 2012)
